Results on eleven compounds are retold here after ChEMBL document CHEMBL4354797, “Novel Pyrazolo[4,3- d]pyrimidine as Potent and Orally Active Inducible Nitric Oxide Synthase (iNOS) Dimerization Inhibitor with Efficacy in Rheumatoid Arthritis Mouse Model” (J Med Chem, 2019).

Molecules are shown by their SMILES. A value given as a limit tells only on which side of the number the result lay.

The subject of experiment [1] is RAW264.7. The experiment can be described thus: Antiinflammatory activity in mouse RAW264.7 cells assessed as inhibition of LPS-induced NO production at 10 uM preincubated for 1 hr followed by LPS addition and measured after 24 hrs by Griess reagent-based assay relative to control. It is filed as functional. The method in brief:
(§1)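 RAW 264.7 cells pretreated with compound for 1 h, then LPS 1 µg/mL for 24 h. Single-point inhibition at 10 µM. IC50 by regression of inhibition over several concentrations. At least three independent experiments.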
(Nitrite, measured by Griess reagent, commonly stands in for NO production.)

The test system of experiment [2] is RAW264.7. The experiment can be described thus: Antiinflammatory activity in mouse RAW264.7 cells assessed as inhibition of LPS-induced NO production preincubated for 1 hr followed by LPS addition and measured after 24 hrs by Griess reagent-based assay. It is filed as functional, cell-based. The method in brief: as §1
In experiment [3] the test system is RAW264.7. The experiment can be described thus: Cytotoxicity against mouse RAW264.7 cells assessed as reduction in cell viability. It is filed as cell-based.
For experiment [4], the target named is T1, Nitric oxide synthase, inducible (Mus musculus, UniProt P29477).
T1 sequence (P29477 whole entry): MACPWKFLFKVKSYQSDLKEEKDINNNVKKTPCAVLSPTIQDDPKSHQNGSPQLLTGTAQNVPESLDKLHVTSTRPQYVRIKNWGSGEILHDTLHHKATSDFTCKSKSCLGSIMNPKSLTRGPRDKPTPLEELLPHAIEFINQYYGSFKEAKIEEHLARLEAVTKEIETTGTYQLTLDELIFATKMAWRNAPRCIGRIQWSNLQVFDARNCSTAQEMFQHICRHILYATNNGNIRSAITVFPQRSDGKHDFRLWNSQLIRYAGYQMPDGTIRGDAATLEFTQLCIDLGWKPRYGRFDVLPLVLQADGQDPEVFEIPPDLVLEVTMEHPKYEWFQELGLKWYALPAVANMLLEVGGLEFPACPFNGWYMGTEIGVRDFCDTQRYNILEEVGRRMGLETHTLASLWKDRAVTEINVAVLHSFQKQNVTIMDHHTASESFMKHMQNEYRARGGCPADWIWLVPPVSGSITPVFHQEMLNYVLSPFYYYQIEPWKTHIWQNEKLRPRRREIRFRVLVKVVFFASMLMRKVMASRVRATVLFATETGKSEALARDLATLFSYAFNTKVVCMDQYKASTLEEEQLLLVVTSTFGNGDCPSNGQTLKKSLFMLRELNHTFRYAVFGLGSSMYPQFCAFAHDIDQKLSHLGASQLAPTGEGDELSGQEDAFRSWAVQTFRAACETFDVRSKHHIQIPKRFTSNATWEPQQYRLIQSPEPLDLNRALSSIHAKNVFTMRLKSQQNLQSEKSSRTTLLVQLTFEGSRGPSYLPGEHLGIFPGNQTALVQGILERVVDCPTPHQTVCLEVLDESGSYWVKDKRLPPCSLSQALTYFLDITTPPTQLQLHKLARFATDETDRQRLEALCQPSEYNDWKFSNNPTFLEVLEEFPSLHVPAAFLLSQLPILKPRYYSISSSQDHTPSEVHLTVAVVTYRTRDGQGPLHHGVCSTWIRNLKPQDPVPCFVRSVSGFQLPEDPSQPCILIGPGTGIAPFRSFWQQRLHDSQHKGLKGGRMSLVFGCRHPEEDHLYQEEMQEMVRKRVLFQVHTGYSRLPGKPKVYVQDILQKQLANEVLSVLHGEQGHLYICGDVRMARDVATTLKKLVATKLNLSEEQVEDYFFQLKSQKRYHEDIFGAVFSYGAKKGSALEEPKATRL
The experiment in a line: Inhibition of iNOS in LPS-stimulated mouse RAW 264.7 cells preincubated for 1 hr followed by LPS-stimulation and measured after 6 hrs by fluorescence based assay. The method in brief:
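Inhibition calculated relative to LPS-stimulated and unstimulated controls. IC50 obtained by regression of inhibition rates at several concentrations. Indomethacin served as positive control.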

Experiment [5] has as its system RAW264.7. The experiment in a line: Cytotoxicity against LPS-induced mouse RAW264.7 cells assessed as reduction in cell viability. It is filed as cell-based.
[6] abbreviates: Mus musculus, RAW264.7, read-out: IC50.

In general, inhibition refers to how much of the control response was suppressed. The term IC50 denotes the concentration needed to halve the response being measured. With `CCCc1nn(C)c2c(Nc3ccc(C(=O)O)cc3)nc(-c3cc(OC)c(OC)c(OC)c3)nc12`, in the experiment on RAW264.7 [1], the inhibition at 10 µM came out at 44.9%. Besides, the IC50 was 15.8 µM in the experiment on RAW264.7 [2] (setting [6]), greater than 50 µM in the experiment with RAW264.7 [3], 10.2 µM in experiment [4] (read-out: IC50) and greater than 50 µM in the experiment on RAW264.7 [5].

Turning to `CCCc1nn(C)c2c(NCC(C)C)nc(/C=C/c3ccccc3)nc12`, the inhibition at 10 µM in the experiment on RAW264.7 [1] was 33.3%. Besides, the IC50 in the experiment with RAW264.7 [2] (setting [6]) is 22.1 µM; with RAW264.7 [3], greater than 50 µM; in experiment [4] (read-out: IC50), 5.31 µM; in the experiment on RAW264.7 [5], greater than 50 µM.

For `CCCc1nn(C)c2c(N3CCCC3)nc(-c3cc(OC)c(OC)c(OC)c3)nc12`, the inhibition at 10 µM in the experiment on RAW264.7 [1] is 3.1%. Also, the IC50 entry in the experiment on RAW264.7 [2] (raw264.7) is “Not Active”; in the experiment with RAW264.7 [3], greater than 50 µM; in experiment [4], “Not Active”; in the experiment on RAW264.7 [5] it was greater than 50 µM.

`CCCc1nn(C)c2c(NC(C)C)nc(/C=C/c3ccccc3)nc12`: the inhibition at 10 µM with RAW264.7 [1] worked out at 53.9%. Moreover, the IC50 with RAW264.7 [2] (setting [6]) is 12.2 µM; with RAW264.7 [3], greater than 50 µM; in experiment [4] (read-out: IC50) it was 8.46 µM; in the experiment on RAW264.7 [5], greater than 50 µM.

As for `CCCc1nn(C)c2c(NC(C)C)nc(-c3cc(OC)c(OC)c(OC)c3)nc12`, the inhibition at 10 µM in the experiment with RAW264.7 [1] was found to be 51.9%. The IC50 in the experiment on RAW264.7 [2] (setting [6]) is 10.8 µM; in the experiment with RAW264.7 [3], greater than 50 µM; in experiment [4] (read-out: IC50), 7.26 µM; with RAW264.7 [5], greater than 50 µM.

On to `CCCc1nn(C)c2c(NCCc3ccc(Cl)cc3)nc(/C=C/c3ccco3)nc12`, for which, in the experiment on RAW264.7 [1], the inhibition at 10 µM worked out at 79.2%. Further, the IC50 is 6.04 µM with RAW264.7 [2] (setting [6]), greater than 50 µM in the experiment with RAW264.7 [3], 2.6 µM in experiment [4] (read-out: IC50) and greater than 50 µM in the experiment with RAW264.7 [5].

`CCCc1nn(C)c2c(NCc3ccc(Cl)cc3)nc(/C=C/c3ccco3)nc12`: the inhibition at 10 µM with RAW264.7 [1] is 56.4%. Also, the IC50 in the experiment on RAW264.7 [2] (setting [6]) was 9.26 µM; with RAW264.7 [3], greater than 50 µM; in experiment [4] (read-out: IC50) it was 4.25 µM; with RAW264.7 [5], greater than 50 µM.

Turning to `CCCc1nn(C)c2c(Nc3ccccc3)nc(/C=C/c3ccccc3)nc12`, the inhibition at 10 µM in the experiment with RAW264.7 [1] came to 4.9%. The IC50 entry was “Not Active” with RAW264.7 [2] (raw264.7), greater than 50 µM with RAW264.7 [3], “Not Active” in experiment [4] and greater than 50 µM in the experiment on RAW264.7 [5].

Take `COc1ccc2c(c1)c(CC(=O)O)c(C)n2C(=O)c1ccc(Cl)cc1` [INDOMETHACIN]: the inhibition at 10 µM with RAW264.7 [1] amounted to 59.2%. Besides, the IC50 was greater than 50 µM in the experiment on RAW264.7 [3], 24.9 µM in experiment [4] (read-out: IC50) and greater than 50 µM in the experiment on RAW264.7 [5].

On to `CCCc1nn(C)c2c(N3CCC(O)CC3)nc(/C=C/c3cc(OC)c(OC)c(OC)c3)nc12`, for which the inhibition at 10 µM in the experiment on RAW264.7 [1] turned out to be 45.3%. In addition, the IC50 with RAW264.7 [2] (setting [6]) was 13.7 µM; in the experiment with RAW264.7 [3], greater than 50 µM; in experiment [4] (read-out: IC50) it was 5.23 µM; with RAW264.7 [5], greater than 50 µM.

For `CCCc1nn(C)c2c(NCc3ccc(C(F)(F)F)cc3)nc(/C=C/c3cc(OC)c(OC)c(OC)c3)nc12`, in the experiment with RAW264.7 [1], the inhibition at 10 µM stood at 54.6%.
